We go through 14 compounds from ChEMBL document CHEMBL1133128, “Hepatitis C viral IRES inhibition by phenazine and phenazine-like molecules” (Bioorg Med Chem Lett, 2000).

The structures appear in SMILES notation. Values after ≈ are worked out from the molar mass of the structure shown.

One may read the IC50 as the concentration that inhibits the measured activity by half. Low values mean greater potency in that assay, high ones weaker potency in that assay. Broadly, the CC50 is the concentration at which the toxic effect on the cells reaches its halfway point. Low readings indicate greater toxicity to the cells, high ones lower toxicity to the cells.

For experiment [1], the system named is Huh-7. The experiment in a line: Anti-Hepatitis C Viral IRES activity of compound by measured as Fluci signal in HC40 cells. As to conditions: Homo sapiens. It is filed as functional, cell-based. A digest of the protocol: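 Huh7-derived HC40 line expressing CAT-IRES-Fluci under a CMV promoter, so luciferase reports IRES-dependent translation. Cells seeded at 1.5×10^4/well 24 h before dosing. Compounds added at various concentrations in 0.2% DMSO final and incubated 24 h at 37 °C. Cells washed twice in PBS, lysed 10 min in the dark in luciferin lysis buffer, then luciferase read.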

The nature of experiment [2]: Ratio of inhibitory concentration against Hepatitis C Viral IRES in HC40 cells to that of HCF cells was determined. It is filed as functional. A digest of the protocol:
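Ratio of the HC40 value to the HCF value. HCF cells are pooled Huh-7 stably transfected with CMV-Fluci (CMV control, no IRES control). Both lines seeded at 1.5×10^4/well 24 h ahead, dosed at various concentrations in 0.2% DMSO final for 24 h at 37 °C, washed twice in PBS, lysed in luciferin buffer for 10 min in the dark, and luciferase read.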

Experiment [3] concerns Huh-7. The experiment in a line: Cytotoxic concentration of compound HC40 cells determined by using MTT assay. It is filed as functional. Conditions: Homo sapiens.

Turning to `CCN(CC)c1ccc2[o+]c3cc(C)c(N)cc3nc2c1.[Cl-]`, in the experiment with Huh-7 [1], the IC50 came out at 1 µg/mL. Besides, the Ratio in experiment [2] stood at 3. In addition, the CC50 in the experiment on Huh-7 [3] was less than 1 µg/mL.
In the case of `Nc1ccc2c(c1)NC(=O)c1cc(N)cnc1O2`, the IC50 in the experiment with Huh-7 [1] was greater than 10 µg/mL. The compound also displayed a CC50 with Huh-7 [3] greater than 10 µg/mL.
Turning to `Cc1cc2nc3ccc(N(C)C)cc3nc2cc1I`, the IC50 with Huh-7 [1] is greater than 10 µg/mL. Also, the CC50 with Huh-7 [3] was greater than 10 µg/mL.
Regarding `Cc1cc2nc3ccc(O)cc3nc2cc1N`, inhibition with Huh-7 [1] was half-maximal at 3.74 µg/mL (≈ 16.6 µM) (IC50). Moreover, the Ratio in experiment [2] is greater than 2.7. For the same compound, the CC50 in the experiment with Huh-7 [3] was greater than 10 µg/mL.
The corresponding values for `CN(C)c1ccc(Nc2ccc(N(C)C)cc2)cc1` are 2.19 µg/mL (≈ 8.58 µM), 0.8 and 2.3 µg/mL (≈ 9.01 µM).
In turn, `Nc1ccc2c(c1)Oc1ncccc1C(=O)N2` came in with an IC50 in the experiment on Huh-7 [1] greater than 10 µg/mL. Moreover, the 50% cytotoxic concentration (CC50) with Huh-7 [3] was greater than 10 µg/mL.
For `Nc1ccc2[nH]c3ccc(N)cc3c2c1`, the IC50 with Huh-7 [1] is greater than 10 µg/mL. In addition, the CC50 in the experiment on Huh-7 [3] is greater than 10 µg/mL.
`Nc1cc2nc3ccccc3nc2cc1N`: the midpoint of inhibition in the experiment on Huh-7 [1], the IC50, lay at 4.03 µg/mL (≈ 19.2 µM). In addition, in experiment [2], the Ratio was determined as 2.5. The same compound registered a CC50 in the experiment on Huh-7 [3] greater than 10 µg/mL.
In turn, `Nc1ccc(Nc2ccc(N)cc2)cc1` displayed an IC50 in the experiment on Huh-7 [1] greater than 10 µg/mL.
Regarding `CN(C)c1ccc2c(c1)Sc1cc(N(C)C)ccc1N2C(=O)c1ccccc1`, the IC50 in the experiment with Huh-7 [1] is greater than 10 µg/mL. The compound further returned a CC50 in the experiment on Huh-7 [3] greater than 10 µg/mL.
Compound `Cc1cc2nc3ccc(N(C)C)cc3nc2cc1N` gave an IC50 with Huh-7 [1] of 0.02 µg/mL (≈ 0.0793 µM). The Ratio in experiment [2] was determined as 10. Besides, the CC50 in the experiment with Huh-7 [3] was greater than 10 µg/mL.
Regarding `Cc1cc2c(cc1N)N(c1ccccc1C)c1cc(N(C)C)c(C)cc1N2`, 1 µg/mL (≈ 2.79 µM) corresponded to half-maximal inhibition in the experiment on Huh-7 [1] (IC50). The Ratio in experiment [2] stood at 1. Also, the CC50 with Huh-7 [3] is greater than 10 µg/mL.
In the experiment on Huh-7 [1], `CN(C)c1ccc(C(=O)c2ccc(N(C)C)cc2)cc1` [MICHLER'S KETONE] displayed an IC50 greater than 10 µg/mL.
Compound `CC(=O)[O-].Nc1ccc2nc3ccc(N)cc3[s+]c2c1` [THIONIN ACETATE] came in with an IC50 in the experiment on Huh-7 [1] of 2.86 µg/mL. Besides, the Ratio in experiment [2] is listed as 1.7. Moreover, the CC50 in the experiment with Huh-7 [3] was 4.67 µg/mL.
